Screening data deposited in PubChem BioAssay by The Scripps Research Institute Molecular Screening Center.
HTR2A ag = mouse Htr2a agonists via beta-arrestin recruitment, primary screen, cell-based, luminescence; activation, % at 7.6 µM; 0.66% of 360,000 active; 5-hydroxytryptamine receptor 2A (Mus musculus), P35363; CHO-K1 mHTR2A beta-arrestin complementation; percent of 30 µM serotonin response;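 active = activation above a run cutoff, the mean activation of all tested compounds plus 3 SD, cut at about 14% in these data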;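 also: 0% = plate median of compound wells and 100% = 30 µM serotonin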
Target sequence (P35363 whole entry, looked up): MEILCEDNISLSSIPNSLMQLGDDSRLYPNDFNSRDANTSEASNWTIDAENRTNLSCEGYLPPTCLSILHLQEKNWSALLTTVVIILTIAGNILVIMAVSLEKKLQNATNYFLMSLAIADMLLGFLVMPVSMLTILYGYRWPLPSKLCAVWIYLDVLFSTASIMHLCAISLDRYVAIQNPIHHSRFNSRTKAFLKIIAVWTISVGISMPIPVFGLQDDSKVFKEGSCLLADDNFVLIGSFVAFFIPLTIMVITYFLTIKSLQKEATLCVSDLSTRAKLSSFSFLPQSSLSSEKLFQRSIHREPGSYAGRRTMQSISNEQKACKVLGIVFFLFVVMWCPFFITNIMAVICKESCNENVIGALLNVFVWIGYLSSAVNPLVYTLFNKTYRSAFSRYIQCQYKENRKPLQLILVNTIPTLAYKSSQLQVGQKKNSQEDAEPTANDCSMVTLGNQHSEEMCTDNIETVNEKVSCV
TAAR1 agonist = human TAAR1 agonists, primary screen, Fluo-8 calcium fluorescence, CHO RD-HGA16 cells | activation, % at 3 µM | 0.99% of 360,000 active | Trace amine-associated receptor 1 (Homo sapiens), Q96RJ0 | vehicle wells 0%, saturating PEA agonist 100% | AID 624467, 2012;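 active = activation above the mean activation of all test compounds in the run plus 3 SD, cut at about 38% in these data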
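Test system: RD-HGA16 (CHO) cells co-expressing Gα16 and hTAAR1 / Benchmarks: DMSO vehicle as 0%, PEA at EC100 as 100% / Repeats: no replicates (n 1) / Measure: % activation from peak over basal fluorescence ratio, DMSO-to-PEA scaled / Timing: 17-24 h plating, Fluo-8 75 min 37 °C, 30 min RT / Technique: kinetic Fluo-8 calcium fluorescence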
CHRM1 PAM = human M1 muscarinic receptor positive allosteric modulators, primary screen, CHO-K1 cells, Fluo-8 calcium fluorescence, 1536-well. Muscarinic acetylcholine receptor M1 (Homo sapiens), P11229. CHO-K1 hM1, ACh EC20; 0% = ACh EC20, 100% = maximal ACh. activation, % at 3 µM. 0.088% of 360,000 active; in the data active = activation above about 19%, passing the limit was not always enough
TAAR1 antagonist = human TAAR1 antagonists, primary screen, Fluo-8 calcium fluorescence, CHO RD-HGA16 cells; 1.5% of 360,000 active; AID 624466, 2012; Trace amine-associated receptor 1 (Homo sapiens), Q96RJ0; antagonist; inhibition, % at 3 µM;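 active = inhibition above a per-plate cutoff, the mean inhibition of test compounds on that plate plus 3 SD, cut at about 49% in these data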;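 also: 0% = DMSO plus EC80 beta-PEA response and 100% = DMSO alone without agonist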
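test system = CHO RD-HGA16 cells bearing hTAAR1 | replication = singlicate | controls = DMSO-only wells and EC80 β-PEA-stimulated wells | reagent = EC80 β-phenethylamine stimulus | read-out basis = percent inhibition of PEA-evoked calcium signal, max/basal emission ratio | schedule = seeding 17-24 h prior, 75-min 37 °C, 30-min RT dye loading | signal = kinetic Fluo-8 calcium fluorescence measurement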
CHRM1 antagonist = human M1 muscarinic receptor antagonists, primary screen, CHO-K1 cells, Fluo-8 calcium fluorescence, 1536-well. Muscarinic acetylcholine receptor M1 (Homo sapiens), P11229. CHO-K1 hM1, ACh EC80 antagonist. inhibition, % at 3 µM. 1.3% of 360,000 active. AID 588852, 2011;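 active = percent inhibition above its own plate's cutoff, namely the mean of that plate's compound wells plus 3 SD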;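 also: peak over basal fluorescence ratio during 140 s after agonist addition; 0% = ACh EC80 plus DMSO and 100% = DMSO alone without agonist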
CHRM1 agonist = human M1 muscarinic receptor agonists, primary screen, Fluo-8 calcium fluorescence, CHO-K1 cells, HTS | CHO-K1 hM1, agonist mode; 0% DMSO, 100% acetylcholine EC100 | 0.33% of 360,000 active | AID 588814, 2011 | activation, % at 3 µM | Muscarinic acetylcholine receptor M1 (Homo sapiens), P11229;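 active = activation above the run's mean compound activation plus 3 SD, cut at about 16% in these data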;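 also: peak over basal fluorescence ratio within a 140 s kinetic read after compound addition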
* = called active by the depositor; / = no result shown. Shown are actives, neighbours in structure and some others; about 3.9% of the full set was active somewhere.

SMILES	HTR2A ag	TAAR1 agonist	CHRM1 PAM	TAAR1 antagonist	CHRM1 antagonist	CHRM1 agonist
O=C(Nc1cccc(NC(=O)c2ccccc2Cl)c1)c1ccc([N+](=O)[O-])o1	-6	17	-18	55*	17	-2
N#Cc1cc(-c2ccccc2)oc1NC(=O)c1ccco1	-4	0	0	15	0	-3
Cc1nc(N2CCN(Cc3ccc(Cl)cc3)CC2)c2oc3ccccc3c2n1	5	0	12	-28	-8	-2
O=C(COC(=O)CNS(=O)(=O)c1cc(C(F)(F)F)ccc1Cl)NC1CC1	2	1	10	-2	-4	-5
Cc1ccc(C)c(OCC(O)CNC2CCCC2)c1 (stereo not drawn)	-8	4	1	5	-4	-7
CCC(NC(=O)c1cc(COc2ccc(C)nc2)on1)c1ccc(C)cc1 (stereo not drawn)	4	49*	2	8	7	11
CCOC(=O)c1nc(Nc2ccc(Nc3ccccc3)cc2)c2ccccc2n1	1	11	-5	63*	21	4
CN1CCN(c2ccc(Cl)cc2NS(=O)(=O)c2ccccc2Cl)CC1	-7	7	-19	-12	36*	-3
CCOC(=O)c1cc(-c2ccccc2)n(CC(=O)O)c1C	-5	7	4	-4	-2	1
Cc1nn(-c2ccccc2)c(C)c1NC(=O)COC(=O)c1ccc(S(=O)(=O)C(F)F)cc1	3	16	-8	49*	18	-1
Cc1c(C(=O)NCc2ccc(C(C)C)cc2)sc(=O)n1Cc1ccc(S(=O)(=O)N(C)C)cc1	1	10	-21	38	34*	0
CC1CC(C)CN(S(=O)(=O)c2ccc(NC(=O)[C@@H]3CCCN3C(=O)c3cccs3)cc2)C1 (stereo partly drawn)	-3	9	-22	-7	30*	-7
COc1ccc2sc(-c3ccc(S(C)(=O)=O)cc3)c(C(=O)NCCc3c[nH]c4ccccc34)c2c1	4	28	-14	58*	24	-2
O=C(c1ccc(Cn2c(=S)[nH]c3ccccc3c2=O)cc1)N1CCN(c2ccccn2)CC1	3	9	-9	57*	15	-3
CCN(CC)CCNC(=O)c1ccc(NC(=O)c2ccccc2-c2ccc(C(F)(F)F)cc2)cc1	-12	5	-31	6	101*	-11
CCC(=O)NC(Nc1sc2c(c1C(=O)OC)CCCC2)(C(F)(F)F)C(F)(F)F	-2	40*	-1	64*	3	-5
Cc1sc2cc3c(c(C(=O)c4ccccc4)[n+]2c1C)-c1cccc2cccc-3c12	/	1	/	-5	/	/
CC(=O)N(CCc1ccccc1)Cc1cc2ccc(C)c(C)c2[nH]c1=O	-7	41*	3	11	-12	1
O=C(c1cc(C2CC2)nn1-c1ccccc1)N1CCN(c2ccccc2O)CC1	-9	1	0	22	5	-2
O=C(NCCCN1CCOCC1)c1ccc(Sc2ccc(Br)cc2)c([N+](=O)[O-])c1	0	0	4	19	-6	-9
O=C(NCCc1ccccc1)C1CCN(S(=O)(=O)c2cccs2)CC1	0	17	-3	-14	-10	-2
COc1cccc2cc(-c3nc4ccccc4[nH]3)c(=O)oc12	0	8	2	14	-17	-4
COc1c(Cl)cc(Cl)cc1C(=O)Nc1ccc(NC(=O)c2cccs2)cc1	3	16	-14	69*	26	-3
CCOC(=O)C1CCN(C(=O)Cn2ncc3c([nH]c4ccccc43)c2=O)CC1	-5	1	3	-11	-13	-4
Cc1ccc(O)c(C2=Nc3ccccc3N=C(c3ccc([N+](=O)[O-])cc3)C2)c1	11	41*	10	23	-9	0
SMILES	HTR2A ag	TAAR1 agonist	CHRM1 PAM	TAAR1 antagonist	CHRM1 antagonist	CHRM1 agonist
CC(C)c1ccc(C(=O)N2CCCCC2c2cc(C(=O)NCc3cccnc3)no2)cc1 (stereo not drawn)	-5	3	7	-21	-11	-4
Clc1ccc(SCCCN2CCCCC2)cc1	-5	4	-17	-9	33*	-6
Cc1cc(C(=O)NC2CCCc3c2cnn3-c2ccc(C)c(C)c2)n(C)n1 (stereo not drawn)	-3	2	-11	7	44*	2
CCn1c(=N)n(CC(O)c2ccco2)c2ccccc21 (stereo not drawn)	1	-1	5	5	-6	-7
Brc1ccc(N=C/C=C/C=C/Nc2ccc(Br)cc2)cc1	-1	12	-4	-14	2	-14
COc1ccc(F)cc1S(=O)(=O)NCC1CCCO1 (stereo not drawn)	5	5	9	-20	-14	-2
O=C1/C(=C/c2cccnc2)Sc2ccccc21	2	8	25*	6	-4	9
Cc1[nH]c2ccccc2c1CN1CCN(c2ccccn2)CC1	9	6	-4	-11	2	-7
O=C(CSc1ccc2nnc(-c3ccncc3)n2n1)Nc1ccc2c(c1)OCCO2	5	1	9	-18	-11	-4
COC(=O)c1ccc(CN2C(=O)C(C)N(C(=O)c3c(F)cccc3F)c3ccccc32)cc1 (stereo not drawn)	-1	42*	0	83*	0	-3
Cc1cc(-c2ccc(C)c(S(=O)(=O)NCC3CCN(Cc4cccc(F)c4)CC3)c2)on1	-11	8	-15	20	20	-2
COc1cc(C(=O)NCCC(=O)NCc2cccs2)cc(OC)c1OC	-2	5	5	-21	-8	-1
Cc1cc(N2CCN(CC(C)(C)O)C[C@H]2C)ccc1N1CCN(Cc2ccccc2)[C@@H](C)C1	/	2	/	-24	/	/
CCOC(=O)[C@]12CCCC=C1N(CCC1=CCCCC1)C(=O)[C@H](CC(=O)NCc1ccccc1)C2	-3	4	/	8	/	/
COCCn1c(C)cc(C(=O)CSc2nc(C)cc(C)c2C#N)c1C	-3	6	-9	17	12	-3
